Measured values: the M2OR odorant receptor database

Assays:
Conditions in all cases: stereoisomer not certain
[1] = target: T1, OR1G1 (Homo sapiens) (UniProt P47890)
T1 sequence (whole entry): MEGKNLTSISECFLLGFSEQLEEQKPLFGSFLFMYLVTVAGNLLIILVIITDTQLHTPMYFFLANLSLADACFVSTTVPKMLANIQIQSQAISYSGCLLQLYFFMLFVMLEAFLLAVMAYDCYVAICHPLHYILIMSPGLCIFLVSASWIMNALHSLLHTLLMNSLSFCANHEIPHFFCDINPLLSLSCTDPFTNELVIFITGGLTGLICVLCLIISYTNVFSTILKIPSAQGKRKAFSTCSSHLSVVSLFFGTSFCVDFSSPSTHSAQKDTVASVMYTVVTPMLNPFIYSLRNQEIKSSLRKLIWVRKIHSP
How it was run: (§1)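 Each entry records the cell line, G-protein, co-transfected protein and tags used. Methods varied with the source, often transient luciferase assays in mammalian cell lines. A receptor–molecule pair is called responsive (active) if the original authors judged its signal statistically different from baseline and non-responsive (inactive) otherwise.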

[2] = target: T2, OR1F12P (Homo sapiens) (UniProt Q8NHA8)
T2 sequence (whole entry): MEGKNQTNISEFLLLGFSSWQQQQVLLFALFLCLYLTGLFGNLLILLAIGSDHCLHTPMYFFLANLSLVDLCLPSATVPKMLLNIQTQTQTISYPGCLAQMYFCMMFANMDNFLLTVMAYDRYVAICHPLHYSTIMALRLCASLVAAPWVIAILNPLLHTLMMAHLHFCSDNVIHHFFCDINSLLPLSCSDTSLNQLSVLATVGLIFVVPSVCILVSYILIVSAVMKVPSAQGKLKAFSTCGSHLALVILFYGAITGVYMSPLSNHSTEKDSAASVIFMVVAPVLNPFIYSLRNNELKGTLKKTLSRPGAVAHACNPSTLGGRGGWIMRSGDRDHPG
How it was run: as §1

[3] = target: T3, OR1I1 (Homo sapiens) (UniProt O60431)
T3 sequence (whole entry): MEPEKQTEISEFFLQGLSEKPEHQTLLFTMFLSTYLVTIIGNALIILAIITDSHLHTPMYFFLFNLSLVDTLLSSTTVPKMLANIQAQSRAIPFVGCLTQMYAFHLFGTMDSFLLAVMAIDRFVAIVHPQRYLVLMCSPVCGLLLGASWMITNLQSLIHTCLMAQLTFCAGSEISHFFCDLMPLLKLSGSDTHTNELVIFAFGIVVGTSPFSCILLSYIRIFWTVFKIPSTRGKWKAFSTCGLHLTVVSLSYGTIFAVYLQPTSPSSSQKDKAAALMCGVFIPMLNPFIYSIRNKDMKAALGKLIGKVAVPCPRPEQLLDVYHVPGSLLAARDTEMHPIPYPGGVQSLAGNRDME
How it was run: as §1

[4] = target: T4, OR1J1 (Homo sapiens) (UniProt Q8NGS3)
T4 sequence (whole entry): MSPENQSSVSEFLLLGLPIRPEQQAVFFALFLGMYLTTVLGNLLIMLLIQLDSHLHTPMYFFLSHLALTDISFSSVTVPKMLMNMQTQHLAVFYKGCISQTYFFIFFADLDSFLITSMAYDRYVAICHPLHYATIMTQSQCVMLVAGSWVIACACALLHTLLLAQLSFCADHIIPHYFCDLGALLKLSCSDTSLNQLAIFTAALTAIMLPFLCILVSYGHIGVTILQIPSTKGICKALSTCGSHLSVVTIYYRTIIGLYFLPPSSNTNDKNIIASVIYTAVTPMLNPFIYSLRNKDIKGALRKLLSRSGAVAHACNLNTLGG
How it was run: as §1

[5] = target: T5, OR1J2 (Homo sapiens) (UniProt Q8NGS2)
T5 sequence (whole entry): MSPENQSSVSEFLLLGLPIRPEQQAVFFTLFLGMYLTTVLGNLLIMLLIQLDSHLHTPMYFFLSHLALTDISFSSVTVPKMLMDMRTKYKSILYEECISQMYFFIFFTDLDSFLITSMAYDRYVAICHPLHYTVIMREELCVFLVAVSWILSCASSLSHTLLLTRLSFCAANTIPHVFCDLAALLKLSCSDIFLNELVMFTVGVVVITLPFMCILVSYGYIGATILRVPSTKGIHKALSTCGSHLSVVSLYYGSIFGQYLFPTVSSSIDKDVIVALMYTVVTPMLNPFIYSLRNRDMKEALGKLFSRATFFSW
How it was run: as §1

[6] = target: T6, OR1J4 (Homo sapiens) (UniProt Q8NGS1)
T6 sequence (whole entry): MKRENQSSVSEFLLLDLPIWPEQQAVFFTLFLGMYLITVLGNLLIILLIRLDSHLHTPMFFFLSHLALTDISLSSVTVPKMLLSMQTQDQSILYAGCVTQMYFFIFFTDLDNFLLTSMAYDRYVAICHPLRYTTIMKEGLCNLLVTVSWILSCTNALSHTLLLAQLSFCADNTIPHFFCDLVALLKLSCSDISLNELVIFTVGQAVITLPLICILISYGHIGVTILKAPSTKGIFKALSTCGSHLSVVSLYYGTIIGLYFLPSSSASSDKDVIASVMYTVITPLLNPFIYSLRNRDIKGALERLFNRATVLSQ
How it was run: as §1

[7] = target: T7, OR1K1 (Homo sapiens) (UniProt Q8NGR3)
T7 sequence (whole entry): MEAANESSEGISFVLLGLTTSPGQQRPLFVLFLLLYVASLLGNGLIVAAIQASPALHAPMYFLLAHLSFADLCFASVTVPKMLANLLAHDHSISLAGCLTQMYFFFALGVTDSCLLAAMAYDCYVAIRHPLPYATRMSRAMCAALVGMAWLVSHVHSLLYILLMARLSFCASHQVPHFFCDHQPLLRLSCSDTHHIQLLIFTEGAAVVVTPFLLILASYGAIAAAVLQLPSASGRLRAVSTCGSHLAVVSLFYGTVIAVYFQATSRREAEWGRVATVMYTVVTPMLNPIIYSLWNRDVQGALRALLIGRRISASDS
How it was run: as §1

[8] = target: T8, OR1L1 (Homo sapiens) (UniProt Q8NH94)
T8 sequence (whole entry): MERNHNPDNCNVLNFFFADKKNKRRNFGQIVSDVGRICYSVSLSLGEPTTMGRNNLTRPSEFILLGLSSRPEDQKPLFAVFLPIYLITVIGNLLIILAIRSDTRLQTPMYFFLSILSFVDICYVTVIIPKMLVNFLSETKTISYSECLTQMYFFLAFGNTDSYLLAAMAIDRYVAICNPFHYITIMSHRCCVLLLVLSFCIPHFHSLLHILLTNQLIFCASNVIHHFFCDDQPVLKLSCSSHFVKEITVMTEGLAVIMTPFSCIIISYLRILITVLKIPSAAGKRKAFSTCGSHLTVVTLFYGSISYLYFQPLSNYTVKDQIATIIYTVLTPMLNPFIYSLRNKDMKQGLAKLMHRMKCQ
How it was run: as §1

[9] = target: T9, OR1L3 (Homo sapiens) (UniProt Q8NH93)
T9 sequence (whole entry): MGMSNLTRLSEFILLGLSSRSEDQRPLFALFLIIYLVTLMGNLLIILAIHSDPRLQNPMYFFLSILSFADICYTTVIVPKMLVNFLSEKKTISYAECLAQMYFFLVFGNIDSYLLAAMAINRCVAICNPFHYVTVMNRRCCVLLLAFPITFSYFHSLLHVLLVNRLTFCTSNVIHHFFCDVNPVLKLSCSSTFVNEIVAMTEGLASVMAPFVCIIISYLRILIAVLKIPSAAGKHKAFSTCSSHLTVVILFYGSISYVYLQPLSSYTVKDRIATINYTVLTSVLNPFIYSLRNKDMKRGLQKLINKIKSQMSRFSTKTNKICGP
How it was run: as §1

[10] = target: T10, OR1L4 (Homo sapiens) (UniProt Q8NGR5)
T10 sequence (whole entry): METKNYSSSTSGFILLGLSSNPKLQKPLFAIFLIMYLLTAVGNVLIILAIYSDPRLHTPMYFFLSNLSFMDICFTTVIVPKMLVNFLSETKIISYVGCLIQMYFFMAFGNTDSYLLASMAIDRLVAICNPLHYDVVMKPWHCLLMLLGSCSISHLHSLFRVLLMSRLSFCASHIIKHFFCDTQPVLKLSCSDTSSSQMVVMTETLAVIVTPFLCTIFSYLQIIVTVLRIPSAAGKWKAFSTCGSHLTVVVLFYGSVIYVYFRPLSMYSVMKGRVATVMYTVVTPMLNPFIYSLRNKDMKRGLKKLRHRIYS
How it was run: as §1

[11] = target: T11, OR1L6 (Homo sapiens) (UniProt Q8NGR2)
T11 sequence (whole entry): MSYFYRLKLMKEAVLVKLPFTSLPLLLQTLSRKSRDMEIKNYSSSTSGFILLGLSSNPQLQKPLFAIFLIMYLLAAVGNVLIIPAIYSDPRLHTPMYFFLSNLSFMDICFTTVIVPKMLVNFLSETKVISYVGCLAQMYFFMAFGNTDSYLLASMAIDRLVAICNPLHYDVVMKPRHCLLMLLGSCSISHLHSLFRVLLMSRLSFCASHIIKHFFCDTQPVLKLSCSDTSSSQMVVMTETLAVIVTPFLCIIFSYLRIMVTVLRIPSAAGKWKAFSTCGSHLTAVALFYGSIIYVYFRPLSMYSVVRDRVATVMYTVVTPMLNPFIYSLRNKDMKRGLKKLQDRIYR
How it was run: as §1

[12] = target: T12, OR1L8 (Homo sapiens) (UniProt Q8NGR8)
T12 sequence (whole entry): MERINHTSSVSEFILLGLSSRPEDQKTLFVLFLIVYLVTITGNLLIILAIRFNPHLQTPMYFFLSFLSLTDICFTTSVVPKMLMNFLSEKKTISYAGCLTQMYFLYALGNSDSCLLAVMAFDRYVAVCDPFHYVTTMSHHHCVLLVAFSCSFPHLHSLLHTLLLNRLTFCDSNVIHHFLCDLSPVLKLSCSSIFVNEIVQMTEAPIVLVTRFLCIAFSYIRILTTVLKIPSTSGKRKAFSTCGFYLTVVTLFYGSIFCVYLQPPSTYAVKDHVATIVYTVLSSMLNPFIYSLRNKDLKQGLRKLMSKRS
How it was run: as §1

[13] = target: T13, OR1M1 (Homo sapiens) (UniProt Q8NGA1)
T13 sequence (whole entry): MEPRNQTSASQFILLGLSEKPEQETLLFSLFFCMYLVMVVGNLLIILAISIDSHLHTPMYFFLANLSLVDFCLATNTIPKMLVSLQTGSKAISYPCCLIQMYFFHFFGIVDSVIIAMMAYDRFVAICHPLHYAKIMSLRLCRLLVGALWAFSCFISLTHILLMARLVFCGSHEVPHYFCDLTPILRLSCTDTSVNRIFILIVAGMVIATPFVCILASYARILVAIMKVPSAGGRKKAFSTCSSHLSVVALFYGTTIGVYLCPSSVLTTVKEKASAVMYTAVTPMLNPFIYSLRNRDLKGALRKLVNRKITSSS
How it was run: as §1

[14] = target: T14, OR1N1 (Homo sapiens) (UniProt Q8NGS0)
T14 sequence (whole entry): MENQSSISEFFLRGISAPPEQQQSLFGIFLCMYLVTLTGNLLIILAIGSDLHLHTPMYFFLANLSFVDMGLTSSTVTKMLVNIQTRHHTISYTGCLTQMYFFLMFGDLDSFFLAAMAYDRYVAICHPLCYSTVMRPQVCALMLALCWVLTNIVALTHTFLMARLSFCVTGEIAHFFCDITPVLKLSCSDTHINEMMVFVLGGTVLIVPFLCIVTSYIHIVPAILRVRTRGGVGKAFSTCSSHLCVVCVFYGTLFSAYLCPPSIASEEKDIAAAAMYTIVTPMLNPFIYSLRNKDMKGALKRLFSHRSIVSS
How it was run: as §1

Measured: odorant receptor agonist call

COc1ccccc1
inactive: [1]

CCC(S)C(C)CO (stereo not given)
inactive: all assays above
